# Measurements taken from ChEMBL document CHEMBL3232844, “Synthesis and structure activity relationships of schweinfurthin indoles” (2014).
# Key:
# Assay type in all cases: functional
# [1] = test system: HL-60(TB); test: Cytotoxicity against human HL-60(TB) cells; settings: for CC50: read-out: pLC50 (the source's name) (converted); for TGI: read-out: pTGI (converted)
# Outline: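 Tested within the NCI 60-cell-line screen, with GI50 as the read-out. Values are the average of two independent experiments. The lowest concentration tested was 10 nM.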
# [2] = test system: RPMI-8226; test: Cytotoxicity against human RPMI8226 cells; settings: for CC50: read-out: pLC50 (the source's name) (converted); for TGI: read-out: pTGI (converted)
# Outline: (§1)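 Tested in a 60-cell-line human tumor panel screen; the read-out is growth inhibition, reported as GI50 for each cell line.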
# [3] = test system: SR; test: Cytotoxicity against human SR cells; settings: for CC50: read-out: pLC50 (the source's name) (converted); for TGI: read-out: pTGI (converted)
# Outline: (§2)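 Cell line run as part of the 60-cell-line screening panel; growth inhibition was reported as a GI50 for each line.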
# [4] = test system: HOP-92; test: Cytotoxicity against human HOP92 cells; settings: for CC50: read-out: pLC50 (the source's name) (converted); for TGI: read-out: pTGI (converted); outline: as §1
# [5] = test system: HCT-116; test: Cytotoxicity against human HCT116 cells; settings: for CC50: read-out: pLC50 (the source's name) (converted); for TGI: read-out: pTGI (converted); outline: as §1
# [6] = test system: SW-620; test: Cytotoxicity against human SW620 cells; settings: for CC50: read-out: pLC50 (the source's name) (converted); for TGI: read-out: pTGI (converted); outline: as §2
# [7] = test system: SF-268; test: Cytotoxicity against human SF268 cells; settings: for CC50: read-out: pLC50 (the source's name) (converted); for TGI: read-out: pTGI (converted); outline: as §1
# [8] = test system: Malme-3M; test: Cytotoxicity against human MALME-3M cells; settings: for CC50: read-out: pLC50 (the source's name) (converted); for TGI: read-out: pTGI (converted); outline: as §1
# [9] = test system: MDA-MB-435; test: Cytotoxicity against human MDA-MB-435 cells; settings: for CC50: read-out: pLC50 (the source's name) (converted); for TGI: read-out: pTGI (converted); outline: as §1
# [10] = test system: NCI-H522; test: Cytotoxicity against human NCI-H522 cells; settings: for CC50: read-out: pLC50 (the source's name) (converted); for TGI: read-out: pTGI (converted); outline: as §1
# [11] = test system: SK-MEL-28; test: Cytotoxicity against human SK-MEL-28 cells; settings: for CC50: read-out: pLC50 (the source's name) (converted); for TGI: read-out: pTGI (converted); outline: as §1
# [12] = test system: IGROV-1; test: Cytotoxicity against human IGROV1 cells; settings: for CC50: read-out: pLC50 (the source's name) (converted); for TGI: read-out: pTGI (converted); outline: as §1
# [13] = test system: 786-0; test: Cytotoxicity against human 786-0 cells; settings: for TGI: read-out: pTGI (converted); outline: as §1
# [14] = test system: SN12C; test: Cytotoxicity against human SN12C cells; settings: for TGI: read-out: pTGI (converted); outline: as §1
# [15] = test system: PC-3; test: Cytotoxicity against human PC3 cells; settings: for TGI: read-out: pTGI (converted); outline: as §1
# [16] = Cytotoxicity against human Hs578T cells; settings: Hs-578T; for TGI: read-out: pTGI (converted); outline: as §1
compound,measurement,setting,value
COc1cc(/C=C/c2cc(O)c3cc[nH]c3c2)cc2c1O[C@]1(C)CC[C@@H](O)C(C)(C)[C@H]1C2,GI50,[1],0.513 µM
same,CC50,[1],> 100 µM
same,TGI,[1],8.71 µM
same,GI50,[2],0.316 µM
same,CC50,[2],> 100 µM
same,TGI,[2],2.51 µM
same,GI50,[3],0.302 µM
same,CC50,[3],> 100 µM
same,TGI,[3],9.55 µM
same,GI50,[4],1.23 µM
same,CC50,[4],> 100 µM
same,TGI,[4],19.1 µM
same,GI50,[5],0.912 µM
same,CC50,[5],6.03 µM
same,TGI,[5],2.45 µM
same,GI50,[6],1.26 µM
same,CC50,[6],8.13 µM
same,TGI,[6],3.16 µM
same,GI50,[7],0.794 µM
same,CC50,[7],> 100 µM
same,TGI,[7],34.7 µM
same,GI50,[8],1.74 µM
same,CC50,[8],52.5 µM
same,TGI,[8],10.7 µM
same,GI50,[9],0.933 µM
same,CC50,[9],85.1 µM
same,TGI,[9],11.2 µM
same,GI50,[10],1.29 µM
same,CC50,[10],41.7 µM
same,TGI,[10],8.32 µM
same,GI50,[11],1.48 µM
same,CC50,[11],> 100 µM
same,TGI,[11],> 100 µM
same,GI50,[12],2.29 µM
same,CC50,[12],60.3 µM
same,TGI,[12],10.2 µM
same,GI50,[13],0.372 µM
same,LC50 (concentration killing 50% of cells),[13],6.31 µM
same,TGI,[13],1.82 µM
same,GI50,[14],7.08 µM
same,LC50,[14],> 100 µM
same,TGI,[14],67.6 µM
same,GI50,[15],0.631 µM
same,LC50,[15],> 100 µM
same,TGI,[15],38 µM
same,GI50,[16],0.251 µM
same,LC50,[16],> 100 µM
same,TGI,[16],0.871 µM
COc1cc(/C=C/c2cc(O)c3c(CC=C(C)C)c[nH]c3c2)cc2c1O[C@]1(C)CC[C@@H](O)C(C)(C)[C@H]1C2,GI50,[1],0.251 µM
same,CC50,[1],50.1 µM
same,TGI,[1],18.6 µM
same,GI50,[3],0.295 µM
same,CC50,[3],50.1 µM
same,TGI,[3],50.1 µM
same,GI50,[4],0.589 µM
same,CC50,[4],50.1 µM
same,TGI,[4],50.1 µM
same,GI50,[5],3.24 µM
same,CC50,[5],50.1 µM
same,TGI,[5],50.1 µM
same,GI50,[6],0.447 µM
same,CC50,[6],10.7 µM
same,TGI,[6],1.74 µM
same,GI50,[7],1.02 µM
same,CC50,[7],50.1 µM
same,TGI,[7],50.1 µM
same,GI50,[9],0.676 µM
same,CC50,[9],50.1 µM
same,TGI,[9],50.1 µM
same,GI50,[11],0.55 µM
same,CC50,[11],50.1 µM
same,TGI,[11],1.91 µM
same,GI50,[12],0.417 µM
same,CC50,[12],50.1 µM
same,TGI,[12],50.1 µM
same,GI50,[13],0.0851 µM
same,LC50 (concentration killing 50% of cells),[13],50.1 µM
same,TGI,[13],0.501 µM
same,GI50,[14],12 µM
same,LC50,[14],50.1 µM
same,TGI,[14],50.1 µM
same,GI50,[15],0.229 µM
same,LC50,[15],50.1 µM
same,TGI,[15],50.1 µM
same,GI50,[16],0.0708 µM
same,LC50,[16],50.1 µM
same,TGI,[16],1 µM
COc1cc(/C=C/c2cc(O)c3c(C/C=C(\C)CCC=C(C)C)c[nH]c3c2)cc2c1O[C@]1(C)CC[C@@H](O)C(C)(C)[C@H]1C2,GI50,[1],0.398 µM
same,CC50,[1],> 100 µM
same,TGI,[1],12.3 µM
same,GI50,[2],0.158 µM
same,CC50,[2],> 100 µM
same,TGI,[2],1.66 µM
same,GI50,[3],0.55 µM
same,CC50,[3],> 100 µM
same,TGI,[3],29.5 µM
same,GI50,[4],0.724 µM
same,CC50,[4],> 100 µM
same,TGI,[4],8.71 µM
same,GI50,[5],1.38 µM
same,CC50,[5],> 100 µM
same,TGI,[5],22.9 µM
same,GI50,[7],2.75 µM
same,CC50,[7],> 100 µM
same,TGI,[7],> 100 µM
same,GI50,[8],2.95 µM
same,CC50,[8],> 100 µM
same,TGI,[8],61.7 µM
same,GI50,[9],4.07 µM
same,CC50,[9],> 100 µM
same,TGI,[9],> 100 µM
same,GI50,[10],2.63 µM
same,CC50,[10],> 100 µM
same,TGI,[10],16.6 µM
same,GI50,[12],1.62 µM
same,CC50,[12],> 100 µM
same,TGI,[12],> 100 µM
same,GI50,[13],0.0468 µM
same,LC50 (concentration killing 50% of cells),[13],5.62 µM
same,TGI,[13],1.12 µM
same,GI50,[14],60.3 µM
same,LC50,[14],> 100 µM
same,TGI,[14],> 100 µM
same,GI50,[15],0.457 µM
same,LC50,[15],> 100 µM
same,TGI,[15],24.5 µM
COc1cc(/C=C/c2cc(OC)c3cc[nH]c3c2)cc2c1O[C@]1(C)CC[C@@H](O)C(C)(C)[C@H]1C2,GI50,[1],0.138 µM
same,CC50,[1],> 100 µM
same,TGI,[1],1.32 µM
same,GI50,[2],0.0282 µM
same,CC50,[2],> 100 µM
same,TGI,[2],0.0851 µM
same,GI50,[3],0.302 µM
same,CC50,[3],> 100 µM
same,TGI,[3],5.62 µM
same,GI50,[5],0.537 µM
same,CC50,[5],6.03 µM
same,TGI,[5],2.04 µM
same,GI50,[6],0.309 µM
same,CC50,[6],5.5 µM
same,TGI,[6],1.35 µM
same,GI50,[7],0.282 µM
same,CC50,[7],10 µM
same,TGI,[7],10.2 µM
same,GI50,[8],0.575 µM
same,CC50,[8],> 100 µM
same,TGI,[8],4.9 µM
same,GI50,[9],0.355 µM
same,CC50,[9],> 100 µM
same,TGI,[9],2.57 µM
same,GI50,[10],0.708 µM
same,CC50,[10],> 100 µM
same,TGI,[10],2.88 µM
same,GI50,[11],0.209 µM
same,TGI,[11],0.776 µM
same,GI50,[12],0.977 µM
same,CC50,[12],> 100 µM
same,TGI,[12],13.5 µM
same,GI50,[13],0.0724 µM
same,LC50 (concentration killing 50% of cells),[13],3.02 µM
same,TGI,[13],0.468 µM
same,GI50,[14],6.17 µM
same,LC50,[14],> 100 µM
same,TGI,[14],51.3 µM
same,GI50,[15],0.191 µM
same,LC50,[15],> 100 µM
same,TGI,[15],1.78 µM
same,GI50,[16],0.0513 µM
same,LC50,[16],> 100 µM
same,TGI,[16],0.776 µM
COc1cc(/C=C/c2cc(O)c3c(c2)C[C@@H]2C(C)(C)[C@H](O)CC[C@@]2(C)O3)cc2c1ccn2C,GI50,[1],0.0447 µM
same,CC50,[1],89.1 µM
same,TGI,[1],16.6 µM
same,GI50,[3],0.0759 µM
same,CC50,[3],89.1 µM
same,TGI,[3],39.8 µM
same,GI50,[4],0.955 µM
same,CC50,[4],89.1 µM
same,TGI,[4],12.6 µM
same,GI50,[5],0.407 µM
same,CC50,[5],35.5 µM
same,TGI,[5],13.5 µM
same,CC50,[6],18.6 µM
same,GI50,[7],0.0129 µM
same,CC50,[7],69.2 µM
same,TGI,[7],24 µM
same,GI50,[9],0.389 µM
same,CC50,[9],61.7 µM
same,TGI,[9],9.12 µM
same,GI50,[10],5.89 µM
same,GI50,[11],0.145 µM
same,CC50,[11],45.7 µM
same,TGI,[11],17.4 µM
same,GI50,[12],10.7 µM
same,CC50,[12],89.1 µM
same,TGI,[12],25.7 µM
same,GI50,[13],0.0275 µM
same,LC50 (concentration killing 50% of cells),[13],7.94 µM
same,TGI,[13],1.7 µM
same,GI50,[14],10.5 µM
same,LC50,[14],52.5 µM
same,TGI,[14],23.4 µM
same,GI50,[15],0.741 µM
same,LC50,[15],89.1 µM
same,TGI,[15],38 µM
same,GI50,[16],0.0229 µM
same,LC50,[16],89.1 µM
same,TGI,[16],3.55 µM
